Measurements as given in ChEMBL document CHEMBL1123440, “Mitomycin C analogues with increased metal complexing ability” (J Med Chem, 1986).

Tests used:
[1] = tested on: P388; experiment: Antitumor activity against P-388 leukemia in mice, activity is expressed as maximum effect (% T/C) = MST(median survival time) treated/ MST control in the present of Mitomycin C; assay type: functional, Mus musculus
How it was run: (§1)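 P388 ascites, 10⁶ cells implanted ip in female CDF1 mice. Six mice per dose of analogue, with 10 saline-injected controls. Each test group carried its own mitomycin C positive control, six mice per dose. Read-out is median survival time (MST). %T/C = MST treated/MST control × 100, taken at the optimal dose. MED is the dose giving %T/C 125. 30-day survivors were counted.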

[2] = tested on: P388; experiment: Antitumor activity against P-388 leukemia in mice, activity is expressed as Minimum effective dose; assay type: functional; details: Mus musculus, read-out: MED; how it was run: as §1
[3] = tested on: P388; experiment: (§2) Antitumor activity against P-388 leukemia in mice, activity is expressed as maximum effect (% T/C) = MST(median survival time) treated/ MST control in the presence of compound only; assay type: functional, Mus musculus; how it was run: as §1
[4] = tested on: P388; experiment: Antitumor activity against P-388 leukemia in mice, activity is expressed as Optimal dose; assay type: functional, Mus musculus; how it was run: as §1
[5] = Ratio value, Optimal dose / Minimum effective dose; assay type: functional
How it was run: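 Therapeutic ratio from the P388 ip survival test in female CDF1 mice (10⁶ ascites cells). Calculated as optimal dose divided by minimum effective dose. The minimum effective dose is the dose giving %T/C 125.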

[6] = Partition coefficient (logP); assay type: physicochemical; details: octanol/water
How it was run: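 Shake-flask distribution between n-octanol and water containing phosphate buffer at pH 7.4, run by the Hansch method.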

[7] = species on record: Mus musculus; experiment: Compound was tested for antitumor activity against P-388 leukemia in mice, activity is expressed as Optimal dose; 3.2-4.8; assay type: functional
[8] = species on record: Mus musculus; experiment: Compound was tested for antitumor activity against P-388 leukemia in mice, activity is expressed as maximum effect (% T/C) = MST(median survival time) treated/ MST control in the presence of compound only; 132->344; assay type: functional; how it was run: as §1
[9] = species on record: Mus musculus; experiment: Compound was tested for antitumor activity against P-388 leukemia in mice, activity is expressed as maximum effect (% T/C) = MST(median survival time) treated/ MST control in the pr; assay type: functional; how it was run: as §1
[10] = species on record: Mus musculus; experiment: as §2; assay type: functional; how it was run: as §1

Structure (SMILES)	T/C [1] [%]	minimal effective dose [2] [mg/kg]	T/C [3] [%]	OD [4] [mg/kg]	Ratio [5]	logP [6]	OD [7] [mg/kg]	T/C [8] [%]	T/C [9] [%]	T/C [10] [%]
CO[C@@]12C(COC(N)=O)C3=C(C(=O)C(C)=C(NCCNCCO)C3=O)N1CC1NC12 (stereo partly drawn)	156	12.8	133	12.8	1	-0.57				
CO[C@@]12C(COC(N)=O)C3=C(C(=O)C(C)=C(NCCc4c[nH]cn4)C3=O)N1CC1NC12 (stereo partly drawn)	213	1.6	163	25.6	16	-0.19				
CO[C@@]12C(COC(N)=O)C3=C(C(=O)C(C)=C(NCCNc4ccc([N+](=O)[O-])cn4)C3=O)N1CC1NC12 (stereo partly drawn)	250	2.6	144	12.8	8	0.77				
CO[C@@]12[C@H](COC(N)=O)C3=C(C(=O)C(C)=C(N)C3=O)N1C[C@@H]1N[C@@H]12 [MITOMYCIN]		0.2			24		3.2	132		
CO[C@@]12C(COC(N)=O)C3=C(C(=O)C(C)=C(NCCC(=O)O)C3=O)N1CC1NC12 (stereo partly drawn)	194	25.6	133	25.6						
CO[C@@]12C(COC(N)=O)C3=C(C(=O)C(C)=C(NCc4ccccn4)C3=O)N1CC1NC12 (stereo partly drawn)	272	1.6	233	25.6	16	-0.09				
CO[C@@]12C(COC(N)=O)C3=C(C(=O)C(C)=C(NCCCN)C3=O)N1CC1NC12 (stereo partly drawn)	279	6.4	147	25.6	4	-1.3				
CO[C@@]12C(COC(N)=O)C3=C(C(=O)C(C)=C(NCCCCN=C(N)N)C3=O)N1CC1NC12 (stereo partly drawn)	263	1.6	156	25.6	16					
CO[C@@]12C(COC(N)=O)C3=C(C(=O)C(C)=C(NCCC(N)C(=O)O)C3=O)N1CC1NC12 (stereo partly drawn)	206	6.4	139	25.6						
CO[C@@]12C(COC(N)=O)C3=C(C(=O)C(C)=C(N(C)CCc4ccccn4)C3=O)N1CC1NC12 (stereo partly drawn)	319	< 0.2	300	12.8	> 64	0.37				
COC(=O)C(CCSC)NC1=C(C)C(=O)C2=C(C1=O)C(COC(N)=O)[C@@]1(OC)C3NC3CN21 (stereo partly drawn)	250	3.2	131	6.4						
CO[C@@]12C(COC(N)=O)C3=C(C(=O)C(C)=C(NCCCN(CCO)CCO)C3=O)N1CC1NC12 (stereo partly drawn)	279	25.6	137	25.6	1	-0.36				
CCOC(=O)C(CO)NC1=C(C)C(=O)C2=C(C1=O)C(COC(N)=O)[C@@]1(OC)C3NC3CN21 (stereo partly drawn)	194	3.2	156	25.6						
CO[C@@]12C(COC(N)=O)C3=C(C(=O)C(C)=C(N(CCN)CCN)C3=O)N1CC1NC12 (stereo partly drawn)	276	3.2	129	25.6	8					
CO[C@@]12C(COC(N)=O)C3=C(C(=O)C(C)=C(NCCc4ccco4)C3=O)N1CC1NC12 (stereo partly drawn)	156	1.6	328	25.6	16					
CO[C@@]12C(COC(N)=O)C3=C(C(=O)C(C)=C(NC(C)C(=O)O)C3=O)N1CC1NC12 (stereo partly drawn)	132		109	12.8						
CO[C@@]12C(COC(N)=O)C3=C(C(=O)C(C)=C(NCCc4ccccn4)C3=O)N1CC1NC12 (stereo partly drawn)		0.2	>375	25.6	128	-0.09			319	
CO[C@@]12C(COC(N)=O)C3=C(C(=O)C(C)=C(NCC(O)CN)C3=O)N1CC1NC12 (stereo partly drawn)	>344	12.8	122	12.8						
CO[C@@]12C(COC(N)=O)C3=C(C(=O)C(C)=C(NC(CO)C(=O)O)C3=O)N1CC1NC12 (stereo partly drawn)	263	6.4	138	25.6						
CO[C@@]12C(COC(N)=O)C3=C(C(=O)C(C)=C(NCC(O)CO)C3=O)N1CC1NC12 (stereo partly drawn)	205	6.4	175	25.6	4					
CO[C@@]12C(COC(N)=O)C3=C(C(=O)C(C)=C(NCCOCCO)C3=O)N1CC1NC12 (stereo partly drawn)	213	0.4	181	25.6	64	-0.71				
CO[C@@]12C(COC(N)=O)C3=C(C(=O)C(C)=C(NCCc4ccncc4)C3=O)N1CC1NC12 (stereo partly drawn)	233	3.2		25.6	8	0.31				167
CO[C@@]12C(COC(N)=O)C3=C(C(=O)C(C)=C(NCCNCCN)C3=O)N1CC1NC12 (stereo partly drawn)	178		100			-1.14				
CO[C@@]12C(COC(N)=O)C3=C(C(=O)C(C)=C(NC(CCN=C(N)N)C(=O)O)C3=O)N1CC1NC12 (stereo partly drawn)	263	6.4	138	25.6						
